The source of these data is ChEMBL document CHEMBL1124568, “2,4-Diamino-5-benzylpyrimidines as antibacterial agents. 13. Some alkenyl derivatives with high in vitro activity against anaerobic organisms” (J Med Chem, 1989).

Data set [1] is described as follows: Half-life in dogs Plasma. The data set is classed as ADME, organism-based, Canis lupus familiaris. The note with it: dog. In outline: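 Two fasted (18 h) male beagles received 5 mg/kg […] (free base), co-dosed with 5 mg/kg trimethoprim in propylene glycol. Jugular plasma was sampled from 0.17 to 24 h. Drug was extracted, separated by TLC and read by fluorescence densitometry. t1/2 came from least-squares linear regression of the postabsorption segment of the plasma curve.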

A further data set concerns Phocaeicola vulgatus. Put plainly: Ratio of antibacterial (Bacteroides vulgatus) activities compared to that of trimethoprim and metronidazole. The data set is classed as functional.
The subject of data set [2] is Bacteroides thetaiotaomicron. Put plainly: Ratio of antibacterial (Bacteroides thetaiotaomicron) activities compared to that of trimethoprim and metronidazole. It counts as functional.
In another data set the test system is Clostridioides difficile. Put plainly: Ratio of antibacterial (Clostridium difficile) activities compared to that of trimethoprim and metronidazole. The data set is classed as functional.
Another data set has as its system Clostridium perfringens. Put plainly: Ratio of antibacterial (Clostridium perfringens) activities compared to that of trimethoprim and metronidazole. It counts as functional.
Data set [3] deals with Escherichia coli. Put plainly: Antibacterial (Escherichia coli) activity compared to trimethoprim. The data set is classed as functional. Summed up: (§1)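 Each MIC is divided by the MIC of trimethoprim run alongside. Serial dilutions were normally 0.1, 0.3, 1, 3, 10, etc., and occasionally 1, 5 and 10. For E. coli the value is the average over six strains.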
A further data set concerns Fusobacterium nucleatum. Put plainly: Ratio of antibacterial (Fusobacterium nucleatum) activities compared to that of trimethoprim and metronidazole. The data set is classed as functional.
Data set [4] has as its system Klebsiella pneumoniae. Put plainly: Antibacterial (Klebsiella pneumoniae CN3632) activity compared to trimethoprim. The data set is classed as functional. In outline: as §1
In the next data set the test system is Pasteurella multocida. In words: Antibacterial (Pasteurella multocides ATCC 6587) activity compared to trimethoprim. The data set is classed as functional. Summed up:
as §1

Data set [5] relates to Proteus vulgaris. In words: Antibacterial (Proteus vulgaris CN329) activity compared to trimethoprim. The data set is classed as functional. In outline: as §1
Data set [6] in a line: Antibacterial (Salmonella typhi CN512) activity compared to trimethoprim. The data set is classed as functional, salmonella typhosa.
Data set [7] has as its system Shigella dysenteriae. Put plainly: (§2) Ratio of antibacterial (Shigella dysentariae CN513) activities of compound and trimethoprim.
Data set [8] deals with Streptococcus pyogenes. Put plainly: Antibacterial ([…] CN10) activity compared to trimethoprim. The data set is classed as functional. Summed up: as §1
In data set [9] the test system is Staphylococcus aureus. Put plainly: Antibacterial (Staphylococcus aureus CN491) activity compared to trimethoprim. The data set is classed as functional. In outline: as §1
Data set [10] deals with Klebsiella aerogenes. Put plainly: Antibacterial (Enterobacter aerogenes 2201/86) activity compared to trimethoprim. The data set is classed as functional. Summed up:
as §1

The target in data set [11] is T1, Dihydrofolate reductase (Rattus norvegicus, UniProt Q920D2).
T1 sequence (Q920D2 whole entry): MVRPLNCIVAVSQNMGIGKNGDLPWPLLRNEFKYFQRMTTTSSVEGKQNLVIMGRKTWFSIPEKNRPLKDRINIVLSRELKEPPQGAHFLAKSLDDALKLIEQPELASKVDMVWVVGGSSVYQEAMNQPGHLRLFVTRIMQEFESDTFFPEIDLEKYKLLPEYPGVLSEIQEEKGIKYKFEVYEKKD
In words: In vitro inhibition of rat liver dihydrofolate reductase. Conditions: read-out: I50.

Data set [12] deals with Mycolicibacterium smegmatis. Put plainly: Antibacterial (Mycobacterium smegmatis S3254) activity compared to trimethoprim. The data set is classed as functional. In outline:
as §1

Another data set relates to Shigella flexneri. In words: Antibacterial (Shigella flexneri CN6007) activity compared to trimethoprim. The data set is classed as functional. In outline:
as §1

The subject of a further data set is Serratia marcescens. In words: Antibacterial (Serratia marcescens CN2398) activity compared to trimethoprim. It counts as functional. Summed up:
as §1

In data set [13] the target is T2, Dihydrofolate reductase (Escherichia coli, UniProt P0ABQ4).
T2 sequence (P0ABQ4 whole entry): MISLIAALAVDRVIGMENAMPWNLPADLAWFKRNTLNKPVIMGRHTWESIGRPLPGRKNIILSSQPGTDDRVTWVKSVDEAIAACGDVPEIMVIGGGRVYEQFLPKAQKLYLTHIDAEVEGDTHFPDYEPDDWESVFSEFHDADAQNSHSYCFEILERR
Put plainly: Antibacterial activity against Escherichia coli DHFR. In outline: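 E. coli DHFR assay with 1 nM enzyme. I50 is the inhibitor concentration that halves the standard-assay velocity. […] Apparent Ki for some inhibitors was obtained by the Henderson method.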

The target of data set [14] is Bifunctional dihydrofolate reductase-thymidylate synthase (Plasmodium berghei str. ANKA, UniProt Q27713). In words: In vitro inhibition of dihydrofolate reductase of Plasmodium berghei. Conditions: read-out: I50.
Sequence of Bifunctional dihydrofolate reductase-thymidylate synthase (Q27713 whole entry): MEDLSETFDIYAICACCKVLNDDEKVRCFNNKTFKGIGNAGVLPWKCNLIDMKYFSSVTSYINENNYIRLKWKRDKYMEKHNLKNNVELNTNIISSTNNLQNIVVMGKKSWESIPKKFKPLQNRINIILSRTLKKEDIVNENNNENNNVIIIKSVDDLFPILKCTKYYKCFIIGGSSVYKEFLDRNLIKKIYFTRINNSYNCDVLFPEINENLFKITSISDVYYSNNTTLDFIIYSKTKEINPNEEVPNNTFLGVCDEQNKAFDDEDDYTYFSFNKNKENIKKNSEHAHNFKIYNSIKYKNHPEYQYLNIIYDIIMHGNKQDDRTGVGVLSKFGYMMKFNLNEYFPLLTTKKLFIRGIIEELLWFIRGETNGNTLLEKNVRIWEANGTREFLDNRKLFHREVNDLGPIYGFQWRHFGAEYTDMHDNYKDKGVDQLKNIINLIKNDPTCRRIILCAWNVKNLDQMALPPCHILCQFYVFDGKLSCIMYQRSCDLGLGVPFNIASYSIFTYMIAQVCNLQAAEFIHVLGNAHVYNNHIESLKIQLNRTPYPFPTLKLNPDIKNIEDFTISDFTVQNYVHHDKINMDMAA
Data set [15] has as its system Klebsiella aerogenes. In words: Ratio of antibacterial (Enterobacter aerogenes, 2201/86) activities of compound and trimethoprim. It counts as functional. In outline: as §1
Data set [16] relates to Klebsiella pneumoniae. In words: Ratio of antibacterial (Klebsiella pneumoniae CN3632) activities of compound and trimethoprim. It counts as functional. In outline:
as §1

The test system of data set [17] is Proteus vulgaris. In words: Ratio of antibacterial (Proteus vulgaris CN329) activities of compound and trimethoprim. The data set is classed as functional. In outline: as §1
Data set [18] relates to Shigella dysenteriae. The data set is described as §2. The data set is classed as functional.
Data set [19] has as its system Staphylococcus aureus. Put plainly: Ratio of antibacterial (Staphylococcus aureus CN491) activities of compound and trimethoprim. It counts as functional. In outline: as §1
For a further data set, the system named is Salmonella. Put plainly: Ratio of antibacterial (Salmonella typhi CN512) activities of compound and trimethoprim. It counts as functional, salmonella typhosa.
In data set [20] the test system is Escherichia coli. In words: Ratio of antibacterial (Escherichia coli CN314) activities of compound and trimethoprim. The data set is classed as functional.
The target of data set [21] is T2, Dihydrofolate reductase. Put plainly: In vitro inhibition of dihydrofolate reductase of Escherichia coli. The note with it: read-out: I50. Summed up:
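The E. coli DHFR assay contained 1 nM enzyme, with the lower limit for I50 arbitrarily set at 2 nM. I50 was estimated from plots of % inhibition of steady-state velocity vs log inhibitor concentration.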

Data set [22] relates to Streptococcus pyogenes. Put plainly: Ratio of antibacterial (Streptococcus pyogenes CN10) activities of compound and trimethoprim.

≈ marks a conversion by molar mass, not a printed value. A value given as a limit tells only on which side of the number the result lay.

`COc1cc(Cc2cnc(N)nc2N)cc(OC)c1OC` [TRIMETHOPRIM]: the half-life in [1] was 206 min. Moreover, the MIC in the data set on Phocaeicola vulgatus is 6.2 µg/mL; in [2] it was 12.5 µg/mL; in the data set on Clostridioides difficile it was > 25 µg/mL; in the data set on Clostridium perfringens it was > 25 µg/mL; against Escherichia coli [3], 1 µg/mL (≈ 3.44 µM); with Fusobacterium nucleatum, 0.8 µg/mL. The MIC against Klebsiella pneumoniae [4] was 1 µg/mL (≈ 3.44 µM); in the data set with Pasteurella multocida, 1 µg/mL (≈ 3.44 µM); against Proteus vulgaris [5], 1 µg/mL (≈ 3.44 µM); in [6] it was 1 µg/mL (≈ 3.44 µM); with Shigella dysenteriae [7], 1 µg/mL; against Streptococcus pyogenes [8] it was 1 µg/mL (≈ 3.44 µM). In addition, the MIC against Staphylococcus aureus [9] and in the data set on Klebsiella aerogenes [10] was 1 µg/mL (≈ 3.44 µM) in each case.

Take `C=CCc1cc(Cc2cnc(N)nc2N)cc(CCC)c1OC`: the MIC came out at 0.2 µg/mL with Phocaeicola vulgatus; 0.1 µg/mL in [2]; 25 µg/mL with Clostridioides difficile; 12.5 µg/mL with Clostridium perfringens; 38 µg/mL (≈ 122 µM) against Escherichia coli [3]; 0.8 µg/mL with Fusobacterium nucleatum. Besides, the MIC against Klebsiella pneumoniae [4] is 100 µg/mL (≈ 320 µM); in data set [12], 0.5 µg/mL (≈ 1.6 µM); in the data set on Pasteurella multocida it was 10 µg/mL (≈ 32 µM); against Proteus vulgaris [5], > 50 µg/mL; in data set [6], 100 µg/mL (≈ 320 µM); against Shigella flexneri, 100 µg/mL (≈ 320 µM). In addition, the minimal inhibitory concentration (MIC) against Serratia marcescens was > 10 µg/mL; against Streptococcus pyogenes [8], 2 µg/mL (≈ 6.4 µM); in the data set with Staphylococcus aureus [9], 1 µg/mL (≈ 3.2 µM); against Klebsiella aerogenes [10], 100 µg/mL (≈ 320 µM). For the same compound, the IC50 on Dihydrofolate reductase [11] is 15 µM. The compound further registered a Ki on Dihydrofolate reductase [13] of 1.6 nM.

`C=CCc1cc(Cc2cnc(N)nc2N)cc(OC)c1OC` showed a half-life in [1] of 50.4 min. Further, the MIC with Phocaeicola vulgatus is 1.6 µg/mL; in [2], 1.6 µg/mL; in the data set with Clostridioides difficile it was > 25 µg/mL; in the data set with Clostridium perfringens it was > 25 µg/mL; in the data set with Escherichia coli [3], 6 µg/mL (≈ 20 µM); with Fusobacterium nucleatum, 0.4 µg/mL. Besides, the MIC turned out to be 10 µg/mL (≈ 33.3 µM) in the data set on Klebsiella pneumoniae [4]; 3 µg/mL (≈ 9.99 µM) in [12]; 10 µg/mL (≈ 33.3 µM) in the data set with Pasteurella multocida; 10 µg/mL (≈ 33.3 µM) in the data set with Proteus vulgaris [5]; 3 µg/mL (≈ 9.99 µM) in data set [6]; 10 µg/mL (≈ 33.3 µM) against Shigella flexneri. Also, the MIC worked out at 3 µg/mL (≈ 9.99 µM) with Serratia marcescens, 0.3 µg/mL (≈ 0.999 µM) in the data set on Streptococcus pyogenes [8], 0.1 µg/mL (≈ 0.333 µM) in the data set on Staphylococcus aureus [9] and 10 µg/mL (≈ 33.3 µM) with Klebsiella aerogenes [10]. Further, on Dihydrofolate reductase [11], the IC50 was found to be 50 µM.

On to `CCOc1cc(Cc2cnc(N)nc2N)cc(OC)c1OC`, for which, in data set [1], the half-life was 188 min. For the same compound, at Dihydrofolate reductase [11], the IC50 stood at 140 µM. For the same compound, the MIC against Escherichia coli [3] amounted to 2.6 µg/mL (≈ 8.54 µM); against Klebsiella pneumoniae [4], 1 µg/mL (≈ 3.29 µM); in data set [12], 1 µg/mL (≈ 3.29 µM); against Pasteurella multocida it was 1 µg/mL (≈ 3.29 µM); against Proteus vulgaris [5], 1 µg/mL (≈ 3.29 µM); in data set [6], 1 µg/mL (≈ 3.29 µM). For the same compound, the MIC in the data set with Shigella flexneri was 1 µg/mL (≈ 3.29 µM); against Serratia marcescens, 3 µg/mL (≈ 9.86 µM); against Streptococcus pyogenes [8] it was 0.3 µg/mL (≈ 0.986 µM); in the data set on Staphylococcus aureus [9], 0.3 µg/mL (≈ 0.986 µM); in the data set on Klebsiella aerogenes [10] it was 1 µg/mL (≈ 3.29 µM).

`CCCc1cc(Cc2cnc(N)nc2N)cc2c1OC(C)C2` (stereo unspecified): the IC50 was 6.25 µM on Dihydrofolate reductase [11], 93 nM in data set [14] and 21 nM on Dihydrofolate reductase [21]. Also, the MIC in the data set with Klebsiella aerogenes [15] was determined as 100 µg/mL; in the data set with Klebsiella pneumoniae [16], 100 µg/mL; in the data set with Proteus vulgaris [17] it was 30 µg/mL; in the data set on Shigella dysenteriae [18] it was 30 µg/mL; with Staphylococcus aureus [19] it was 1 µg/mL; with Salmonella, 100 µg/mL. The results for the MIC in the data set with Escherichia coli [20] and in the data set on Streptococcus pyogenes [22] were 30 µg/mL and 1 µg/mL, respectively.

Take `CCCc1cc(Cc2cnc(N)nc2N)cc(CCC)c1O`: the Ki at Dihydrofolate reductase [13] came out at 1.7 nM. That is a single-digit nanomolar value.
